ChEMBL document CHEMBL5316332 (J Med Chem, 2023)
Activity calls are given as the source filed them. No cut-off for these calls is given here.

How the values were obtained:
Activin receptor type-2B = Activin receptor type-2B (Homo sapiens, UniProt Q13705); assay: Inhibition of ACVR2B (unknown origin) by LanthaScreen TR-FRET assay
In short: (§1)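 Outsourced SelectScreen profiling using a LanthaScreen TR-FRET binding format, in which a tight-binding tracer is displaced from the kinase.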

[1] = Metabolic stability in mouse liver microsomes assessed as half life at 2 uM and mesured upto 60 mins in presence of NADPH by UHPLC-MS analysis; type: ADME, Microsome; conditions: microsomes, 1 h, 2 µM
[2] = biological target: T1, Activin receptor type-1B (Homo sapiens) (UniProt P36896); assay: Inhibition of ACVR1B (unknown origin) by Z'-LYTE assay
T1 sequence (whole entry): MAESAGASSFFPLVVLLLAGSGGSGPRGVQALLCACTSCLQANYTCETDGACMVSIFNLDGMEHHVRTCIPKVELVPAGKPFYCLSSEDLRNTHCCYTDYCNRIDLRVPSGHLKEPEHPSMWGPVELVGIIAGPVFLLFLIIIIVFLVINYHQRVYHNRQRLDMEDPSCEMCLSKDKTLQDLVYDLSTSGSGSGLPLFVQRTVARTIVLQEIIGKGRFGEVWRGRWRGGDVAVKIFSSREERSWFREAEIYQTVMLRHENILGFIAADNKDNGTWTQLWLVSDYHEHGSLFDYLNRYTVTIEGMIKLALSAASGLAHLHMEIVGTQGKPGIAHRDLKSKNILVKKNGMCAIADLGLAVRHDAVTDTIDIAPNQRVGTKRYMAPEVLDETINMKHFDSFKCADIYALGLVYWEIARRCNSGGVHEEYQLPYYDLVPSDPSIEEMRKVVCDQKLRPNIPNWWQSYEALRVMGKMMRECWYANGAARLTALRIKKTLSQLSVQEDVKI
In short: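 Outsourced SelectScreen profiling by Z'-LYTE, a fluorescence coupled-enzyme kinase activity assay based on protease sensitivity of nonphosphorylated versus phosphorylated peptide.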

[3] = Inhibition of BMP signalling pathway in BMP2-stimulated human HEK293T cells expressing BRE and luciferase reporter assessed as inhibition of luciferase transactivation by measuring BRE-reporter activity preincubated for 30 mins followed by BMP2 stimulation and measured after 6 hrs by Bright-GLO mediated luciferase assay; type: cell-based; conditions: HEK-293T
In short: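 293T cells stably carrying a BMP-responsive-element luciferase reporter, 2 × 10^4 per well, attached overnight in phenol-red-free DMEM with 2 mM glycine and 2% heat-inactivated FBS. Pretreated 30 min with inhibitor, then 5 ng/mL BMP2 for 6 h. Bright-Glo luminescence read; IC50 by nonlinear regression.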

[4] = biological target: T2, Bone morphogenetic protein receptor type-2 (Homo sapiens, UniProt Q13873); assay: Inhibition of recombinant C-terminal 6His-tagged human BMPR2 (188 to 517 residues) expressed in Escherichia coli Rosetta by LanthaScreen TR-FRET assay; in short: as §1
T2 sequence (Q13873 whole entry): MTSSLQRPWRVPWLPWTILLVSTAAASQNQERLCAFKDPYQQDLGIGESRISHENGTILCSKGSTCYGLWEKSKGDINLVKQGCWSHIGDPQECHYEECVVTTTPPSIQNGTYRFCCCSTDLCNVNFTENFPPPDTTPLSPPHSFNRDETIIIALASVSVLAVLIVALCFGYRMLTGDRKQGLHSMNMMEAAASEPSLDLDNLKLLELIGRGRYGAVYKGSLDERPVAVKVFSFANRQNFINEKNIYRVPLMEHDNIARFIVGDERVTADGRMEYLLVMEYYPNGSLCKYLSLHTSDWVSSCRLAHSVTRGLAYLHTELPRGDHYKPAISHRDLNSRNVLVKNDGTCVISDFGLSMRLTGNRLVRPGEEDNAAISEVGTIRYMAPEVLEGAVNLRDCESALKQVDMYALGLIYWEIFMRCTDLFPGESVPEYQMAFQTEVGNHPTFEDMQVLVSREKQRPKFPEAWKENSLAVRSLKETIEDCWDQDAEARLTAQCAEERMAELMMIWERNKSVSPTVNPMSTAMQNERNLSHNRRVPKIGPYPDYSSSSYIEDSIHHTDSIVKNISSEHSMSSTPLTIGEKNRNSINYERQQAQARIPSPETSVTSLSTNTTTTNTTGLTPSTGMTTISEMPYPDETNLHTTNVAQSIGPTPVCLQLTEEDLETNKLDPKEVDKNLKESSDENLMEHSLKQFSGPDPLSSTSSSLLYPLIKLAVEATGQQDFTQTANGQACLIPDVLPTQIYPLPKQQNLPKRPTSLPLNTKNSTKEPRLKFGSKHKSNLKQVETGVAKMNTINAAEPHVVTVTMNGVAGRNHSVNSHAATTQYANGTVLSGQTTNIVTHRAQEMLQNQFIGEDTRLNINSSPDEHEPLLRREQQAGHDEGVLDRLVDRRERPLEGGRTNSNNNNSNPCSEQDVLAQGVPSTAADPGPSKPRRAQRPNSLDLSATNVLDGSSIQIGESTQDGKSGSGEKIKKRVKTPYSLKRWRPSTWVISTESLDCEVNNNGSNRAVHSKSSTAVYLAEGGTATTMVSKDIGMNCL

[5] = biological target: Bone morphogenetic protein receptor type-1B (Homo sapiens, UniProt O00238); assay: Inhibition of BMPR1B (unknown origin) by LanthaScreen TR-FRET assay; in short: as §1
[6] = biological target: T2, Bone morphogenetic protein receptor type-2; assay: Inhibition of recombinant C-terminal 6His-tagged human BMPR2 (188 to 517 residues) expressed in Escherichia coli Rosetta assessed as apparent inhibition constant using ATP as substrate incubated for 30 mins by Morrison plot analysis; conditions: read-out: Ki(app)
In short: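 Purified His-tagged BMPR2 kinase domain with no peptide substrate (intrinsic ATPase). 10 μM ATP, 0.02% Tween-20, kinase buffer, 50 μL, enzyme level optimized for initial-velocity conditions. 30 min at 30 °C. Leftover ATP read by Kinase-Glo luminescence, with no-kinase controls. Kiapp from a modified Morrison equation fitted to normalized fractional activity, assuming no specific inhibition mode.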

[7] = biological target: Bone morphogenetic protein receptor type-1A (Homo sapiens, UniProt P36894); assay: Inhibition of BMPR1A (unknown origin) by LanthaScreen TR-FRET assay; in short: as §1
Activin receptor type-2A = Activin receptor type-2A (Homo sapiens, UniProt P27037); assay: Inhibition of ACVR2A (unknown origin) by LanthaScreen TR-FRET assay; in short: as §1
[8] = Metabolic stability in human liver microsomes assessed as half life at 2 uM and mesured upto 60 mins in presence of NADPH by UHPLC-MS analysis; type: ADME, Microsome; conditions: microsomes, 1 h, 2 µM
TGF-beta receptor type-2 = TGF-beta receptor type-2 (Homo sapiens, UniProt P37173); assay: Inhibition of TGFBR2 (unknown origin) by LanthaScreen TR-FRET assay; in short: as §1
Sequence of TGF-beta receptor type-2 (P37173 whole entry): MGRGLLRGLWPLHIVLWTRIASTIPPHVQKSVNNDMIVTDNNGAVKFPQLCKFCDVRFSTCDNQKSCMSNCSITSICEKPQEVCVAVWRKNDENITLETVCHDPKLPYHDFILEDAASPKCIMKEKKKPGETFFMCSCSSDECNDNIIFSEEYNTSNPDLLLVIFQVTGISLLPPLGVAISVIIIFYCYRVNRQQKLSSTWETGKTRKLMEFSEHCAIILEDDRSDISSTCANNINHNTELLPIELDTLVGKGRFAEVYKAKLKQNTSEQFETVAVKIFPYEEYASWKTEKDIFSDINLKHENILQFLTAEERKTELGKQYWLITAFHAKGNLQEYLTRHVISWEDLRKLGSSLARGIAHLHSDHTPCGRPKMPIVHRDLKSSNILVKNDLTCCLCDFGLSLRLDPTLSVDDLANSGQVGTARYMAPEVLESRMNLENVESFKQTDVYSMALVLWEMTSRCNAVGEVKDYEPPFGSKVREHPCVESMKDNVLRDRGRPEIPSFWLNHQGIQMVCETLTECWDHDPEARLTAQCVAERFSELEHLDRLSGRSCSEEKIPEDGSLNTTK

Sequence of Bone morphogenetic protein receptor type-1A (P36894 whole entry): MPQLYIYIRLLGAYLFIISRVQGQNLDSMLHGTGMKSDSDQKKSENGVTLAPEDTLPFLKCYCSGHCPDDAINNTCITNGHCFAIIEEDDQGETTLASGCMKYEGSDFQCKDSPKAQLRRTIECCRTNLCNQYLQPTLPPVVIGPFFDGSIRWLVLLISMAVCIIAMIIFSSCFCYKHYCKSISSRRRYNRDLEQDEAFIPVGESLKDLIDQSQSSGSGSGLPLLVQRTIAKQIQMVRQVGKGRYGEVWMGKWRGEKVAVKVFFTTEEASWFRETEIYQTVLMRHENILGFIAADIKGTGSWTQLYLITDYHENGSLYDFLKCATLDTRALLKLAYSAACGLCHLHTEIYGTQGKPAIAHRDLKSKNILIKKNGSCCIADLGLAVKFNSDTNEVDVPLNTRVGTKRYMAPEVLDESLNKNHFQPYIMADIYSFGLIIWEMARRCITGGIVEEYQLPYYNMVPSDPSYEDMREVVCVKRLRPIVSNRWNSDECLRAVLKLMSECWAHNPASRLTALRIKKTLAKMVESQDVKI
Sequence of Activin receptor type-2B (Q13705 whole entry): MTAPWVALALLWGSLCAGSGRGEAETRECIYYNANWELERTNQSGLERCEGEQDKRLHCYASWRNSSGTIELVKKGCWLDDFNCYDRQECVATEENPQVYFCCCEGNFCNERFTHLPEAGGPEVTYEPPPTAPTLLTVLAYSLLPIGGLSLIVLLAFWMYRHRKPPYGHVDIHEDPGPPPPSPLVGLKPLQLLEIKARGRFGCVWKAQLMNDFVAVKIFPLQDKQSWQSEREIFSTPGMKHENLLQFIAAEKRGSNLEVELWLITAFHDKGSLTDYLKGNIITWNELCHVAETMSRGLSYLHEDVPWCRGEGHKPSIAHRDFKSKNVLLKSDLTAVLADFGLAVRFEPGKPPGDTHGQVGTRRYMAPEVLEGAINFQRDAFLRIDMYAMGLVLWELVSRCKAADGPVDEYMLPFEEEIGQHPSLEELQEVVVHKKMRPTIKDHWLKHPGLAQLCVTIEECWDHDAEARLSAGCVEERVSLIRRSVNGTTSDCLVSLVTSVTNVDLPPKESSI
Sequence of Activin receptor type-2A (P27037 whole entry): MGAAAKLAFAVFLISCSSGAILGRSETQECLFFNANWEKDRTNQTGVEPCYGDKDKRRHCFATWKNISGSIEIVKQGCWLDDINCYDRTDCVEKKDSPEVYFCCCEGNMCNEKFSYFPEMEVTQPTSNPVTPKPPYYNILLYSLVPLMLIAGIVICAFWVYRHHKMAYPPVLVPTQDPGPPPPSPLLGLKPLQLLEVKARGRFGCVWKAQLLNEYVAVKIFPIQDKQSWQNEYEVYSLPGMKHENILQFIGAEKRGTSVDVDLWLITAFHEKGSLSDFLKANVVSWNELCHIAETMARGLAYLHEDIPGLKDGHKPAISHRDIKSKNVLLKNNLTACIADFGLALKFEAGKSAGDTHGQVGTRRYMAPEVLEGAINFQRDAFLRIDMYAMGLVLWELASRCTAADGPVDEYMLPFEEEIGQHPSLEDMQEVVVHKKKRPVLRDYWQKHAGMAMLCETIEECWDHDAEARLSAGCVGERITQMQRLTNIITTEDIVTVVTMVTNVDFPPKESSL
Sequence of Bone morphogenetic protein receptor type-1B (O00238 whole entry, the tested form may be a part): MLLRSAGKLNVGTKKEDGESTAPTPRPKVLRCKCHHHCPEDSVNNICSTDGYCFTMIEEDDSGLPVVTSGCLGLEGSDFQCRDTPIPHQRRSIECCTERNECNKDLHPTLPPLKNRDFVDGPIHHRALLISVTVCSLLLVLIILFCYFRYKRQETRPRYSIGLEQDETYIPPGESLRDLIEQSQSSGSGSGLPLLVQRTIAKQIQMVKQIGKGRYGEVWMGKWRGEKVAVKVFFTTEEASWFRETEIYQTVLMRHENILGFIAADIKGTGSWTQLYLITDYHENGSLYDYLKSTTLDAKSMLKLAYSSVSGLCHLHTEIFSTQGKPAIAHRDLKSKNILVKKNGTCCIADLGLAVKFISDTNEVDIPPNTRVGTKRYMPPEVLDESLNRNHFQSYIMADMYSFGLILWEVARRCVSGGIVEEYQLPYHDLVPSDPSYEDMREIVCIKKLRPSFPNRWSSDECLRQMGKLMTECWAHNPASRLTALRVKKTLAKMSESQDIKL

Row | inhibition (Activin receptor type-2B) | t1/2 [1] [min] | inhibition [2] | IC50 [3] [nM] | IC50 [4] [nM] | inhibition [5] | Ki [6] [nM] | inhibition [7] | inhibition (Activin receptor type-2A) | t1/2 [8] [min] | inhibition (TGF-beta receptor type-2) | IC50 [5] [nM] | IC50 [7] [nM] | Compound
1 | inactive | 40 | inactive | 6920 | 2.8 | inactive | 7 | inactive | inactive | 305 | inactive | – | – | COc1cnc(Nc2cccc(S(N)(=O)=O)c2)nc1N1CCN(c2ccccc2)C(=O)C1
2 | inactive | – | inactive | 24100 | 1.8 | – | 6.2 | – | inactive | – | inactive | > 1000 | > 1000 | CNC(=O)[C@@H]1CC[C@@H](n2c(-c3ccc4cnccc4c3)nc3ccc(C(=O)NCc4cccc(C(N)=O)c4)cc32)C1
3 | inactive | 45 | inactive | 6190 | 1.2 | – | 8 | – | inactive | 80 | inactive | > 1000 | > 1000 | NC(=O)c1cccc(CNC(=O)c2ccc3nc(-c4ccc5cnccc5c4)n(C4CCCC4)c3c2)c1
4 | inactive | 7 | inactive | 4870 | 1.6 | inactive | 20.6 | inactive | inactive | 22 | inactive | – | – | CNC(=O)CCc1ccc(C(=O)NCc2cccc(N3CCN(c4nc(Nc5cccc(S(N)(=O)=O)c5)ncc4OC)CC3)c2)cc1
